High-throughput results as filed in PubChem.
HTRA1 inh – inhibitors of human serine peptidase HTRA1. inhibition, % at 5.96 µM. AID 504803. 0.5% of 340,000 active. recombinant HTRA1, FP-rhodamine activity-based probe, fluorescence polarization; in the data active means inhibition above about 36%;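 further: 0% = enzyme with DMSO and 100% = wells lacking enzyme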
TCR-CD3 inh – human TCR-CD3 binding inhibition; inhibition, % at 9.4 µM; 0.37% of 360,000 active; TAMRA-labeled TCR probe fluorescence, biochemical; in the data active means inhibition above about 19%;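 further: recombinant mutant TCR 2C K166C tagged with TAMRA read by polarization; 0% = receptor in buffer alone and 100% = receptor with positive control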
PRMT1 inh – blocks human protein arginine methyltransferase 1. Q99873. 1.3% of 370,000 active. inhibition, % at 2.79 µM. recombinant PRMT1, activity-based probe fluorescence polarization. AID 652257;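 active means inhibition above about 21% made by adding two undisclosed values, limit read from the data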
Target sequence (Q99873 whole entry, looked up): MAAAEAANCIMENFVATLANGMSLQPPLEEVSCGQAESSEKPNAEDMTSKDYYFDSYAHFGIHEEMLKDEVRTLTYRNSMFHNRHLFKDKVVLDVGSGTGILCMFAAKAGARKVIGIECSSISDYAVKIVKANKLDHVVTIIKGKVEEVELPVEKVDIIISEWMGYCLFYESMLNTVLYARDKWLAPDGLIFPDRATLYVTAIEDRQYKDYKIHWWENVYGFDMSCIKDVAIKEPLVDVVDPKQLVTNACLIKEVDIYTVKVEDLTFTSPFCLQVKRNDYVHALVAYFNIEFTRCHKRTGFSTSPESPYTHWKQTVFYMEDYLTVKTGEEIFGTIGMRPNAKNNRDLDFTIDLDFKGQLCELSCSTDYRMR
ABHD4 inh – ABHD4 (mouse) inhibition, primary FP screen. Q8VD66. purified mABHD4, FP-Rh probe fluorescence polarization. inhibition, % at 8.92 µM. 0.54% of 370,000 active. AID 720543;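 active means inhibition exceeding the mean over every tested compound plus 3 SD, cut at about 30% in these data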;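 further: 0% = plate median of compound wells and 100% = S159A mutant with DMSO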
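Assay system: mABHD4 protein; medium: HEPES pH 7.0, NaCl, Pluronic buffer; dosing: 8.92 µM, single dose; schedule: 45 min + 60 min at 25 °C; signal: FP readout, ex 525 nm / em 598 nm; read-out: normalized percent inhibition of probe labeling; repeats: single replicate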
ATG4B inh – inhibitors of human ATG4B cysteine protease; inhibition, % at 8.33 µM; Q9Y4P1; AID 504462; ATG4B cleavage of LC3-PLA2, NBD-HPC fluorescence, 1 h; 0.51% of 340,000 active; in the data active means inhibition above about 40%
SIAE inh – inhibitors of human sialic acid acetylesterase SIAE; Q9HAT2; SIAE FP-Rh probe binding, fluorescence polarization; inhibition, % at 9.66 µM; 0.69% of 370,000 active; AID 1053197;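 active means inhibition above a cutoff: mean of compounds within the control limits plus 3 SD of those, cut at about 17% in these data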;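 further: 0% = plate median of compound wells and 100% = probe without SIAE protein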
An asterisk follows results filed as active. Most compounds without a hit are left out; they make up all but 2.9% or so of the library.

For O=C(CSc1ccc(Cl)cc1)Nc1ccccc1 the results were HTRA1 inh -3.7, TCR-CD3 inh -1.4, PRMT1 inh 5.8, ABHD4 inh -21.2 and SIAE inh -3.5.
Screening COc1ccc2c(c1)N=C(c1[nH]c3ccccc3c1CCN1C(=O)c3ccccc3C1=O)[C@]2(O)CCN1C(=O)c2ccccc2C1=O returned PRMT1 inh 4.3, ABHD4 inh -12.1 and SIAE inh -7.7.
For CN(C)c1ccc(NC(=O)c2sc(SCC(=O)Nc3nccs3)nc2N)cc1 the results were HTRA1 inh 5.0, TCR-CD3 inh 4.7, PRMT1 inh 4.5, ABHD4 inh 18.4, ATG4B inh -12.1 and SIAE inh 24.4*.
Screening COC(=O)[C@@]1(Cc2ccc(F)cc2)[C@H]2c3cc(C(=O)N4CCCC4)n(Cc4ccc(C(F)(F)F)nc4)c3C[C@H]2CN1C(=O)c1ccccc1 returned TCR-CD3 inh 2.5, PRMT1 inh 0.4, ABHD4 inh -7.8, ATG4B inh 6.0 and SIAE inh 17.1*.
For O=C(NCc1cccs1)O[C@H]1CC[C@@]23CCCN2C(=O)CCC[C@H]3C1 the results were PRMT1 inh -0.3, ABHD4 inh 0.4 and SIAE inh 2.4.
Screening CCC1CCc2c(sc(NC(=O)c3ccco3)c2C(N)=O)C1 (centres undefined) returned HTRA1 inh -34.2, TCR-CD3 inh 2.0, PRMT1 inh 0.3, ABHD4 inh -5.8, ATG4B inh -6.6 and SIAE inh -10.4.
Cn1cnc([N+](=O)[O-])c1Sc1nnc(-c2ccccc2)c(-c2ccccc2)n1 was read as TCR-CD3 inh -2.6, PRMT1 inh 24.0*, ABHD4 inh -2.7 and SIAE inh -7.3.
For COCCN=C1Sc2ccccc2[C@@H]2C[C@H]3[C@H](CON3C)CN12 the results were TCR-CD3 inh 8.2, PRMT1 inh 24.2*, ABHD4 inh 6.6 and SIAE inh 6.6.
For CCn1c(N)nc2c1c(=O)n(C)c(=O)n2C the results were HTRA1 inh 2.2, TCR-CD3 inh -0.7, PRMT1 inh 4.2, ABHD4 inh 6.9, ATG4B inh 0.5 and SIAE inh 8.7.
Screening COc1ccc(-c2n[nH]c(=S)n2/N=C/C=C\c2ccccc2OC)cc1 returned HTRA1 inh -5.6, TCR-CD3 inh -0.3, PRMT1 inh 3.7, ABHD4 inh -1.7, ATG4B inh 4.1 and SIAE inh 1.6.
Screening COc1ccc(NC(=O)CSc2nnc(-c3ccccc3C)n2N)cc1 returned HTRA1 inh 6.0, TCR-CD3 inh 6.2, PRMT1 inh 21.4*, ABHD4 inh 7.3, ATG4B inh 1.2 and SIAE inh -5.5.
For COc1ccccc1CCNC(=O)CCSc1nc(-c2ccco2)cc(C(F)(F)F)n1 the results were HTRA1 inh -7.9, TCR-CD3 inh -8.6, PRMT1 inh 22.9*, ABHD4 inh -18.4, ATG4B inh 13.6 and SIAE inh -4.5.
CCc1ccccc1-c1cc(C(C)=O)c2n(c1=O)CCC2 was read as PRMT1 inh 2.9, ABHD4 inh 2.2 and SIAE inh -2.9.
`O=C(NCCO)C(=O)NCC1CCCN1S(=O)(=O)c1cccs1` (centres undefined) gave HTRA1 inh 4.1, TCR-CD3 inh 0.9, PRMT1 inh 2.6, ABHD4 inh 2.3, ATG4B inh -3.2 and SIAE inh 0.9.
`CN1CCN(NC(=O)CN2C(=O)/C(=C/c3c(Cl)cccc3Cl)SC2=S)CC1` gave HTRA1 inh -4.1, TCR-CD3 inh -10.6, PRMT1 inh 22.1*, ABHD4 inh -3.3, ATG4B inh -11.5 and SIAE inh -6.2.
For CCOc1ccc(NC(=S)NC(=O)/C=C/c2ccco2)cc1 the results were HTRA1 inh -8.4, TCR-CD3 inh -1.1, PRMT1 inh 6.3, ABHD4 inh 0.9, ATG4B inh -1.5 and SIAE inh 7.9.
For CCC(=O)N1CCN(c2ccc(NC(=O)c3ccc4c(c3)OCO4)cc2)CC1 the results were HTRA1 inh 11.6, TCR-CD3 inh -2.2, PRMT1 inh 0.0, ABHD4 inh -3.5, ATG4B inh -11.9 and SIAE inh 101.4*.
Screening CC(C)C[C@H]1COc2cc(Br)ccc2S(=O)(=O)N1Cc1cn(Cc2ccc(Cl)cc2)nn1 returned PRMT1 inh -0.6, ABHD4 inh 0.9 and SIAE inh -5.7.
For Cc1ccc(NC(=S)N(CCN(C)C)Cc2cccs2)c(C)c1 the results were HTRA1 inh -0.1, TCR-CD3 inh 0.9, PRMT1 inh 21.9*, ABHD4 inh 2.2, ATG4B inh -15.9 and SIAE inh 12.2.
O=C(O)c1cccc(-n2cccc2/C=C/[N+](=O)[O-])c1 was read as HTRA1 inh 11.4, TCR-CD3 inh 0.3, PRMT1 inh 26.4*, ABHD4 inh 12.4, ATG4B inh 17.3 and SIAE inh -5.5.
Screening Cc1cc(C)nc(Nc2nc(=O)c3ccccc3s2)n1 returned HTRA1 inh 1.8, TCR-CD3 inh 8.9, PRMT1 inh 43.6*, ABHD4 inh 4.6, ATG4B inh -1.3 and SIAE inh 7.2.
For CC1CCCN(C(=O)c2ccc3ncsc3c2)C1 (centres undefined) the results were HTRA1 inh 0.6, TCR-CD3 inh 0.6, PRMT1 inh 24.5*, ABHD4 inh 3.3, ATG4B inh -1.0 and SIAE inh 9.6.
For COc1ccc(S[C@]2(C(=O)NC(C)C)CC(=O)N[C@@H]2c2ccc(OC)cc2)cc1 the results were PRMT1 inh 5.0, ABHD4 inh -5.6 and SIAE inh -3.1.
`C=CCn1c(SCC(N)=O)nnc1-c1ccc(C)cc1` gave PRMT1 inh 7.1, ABHD4 inh 5.5 and SIAE inh 7.1.
Cc1ccc(OCC(=O)c2cc(C)c(C)cc2C)c([N+](=O)[O-])n1 was read as HTRA1 inh 0.7, TCR-CD3 inh -4.6, PRMT1 inh 24.0*, ABHD4 inh 0.1, ATG4B inh 2.0 and SIAE inh -1.0.
Cc1cccc(C(=O)N/C(=C\c2ccco2)C(=O)N2CCCC2)c1 was read as HTRA1 inh 3.5, TCR-CD3 inh 11.2, PRMT1 inh 23.3*, ABHD4 inh 20.8, ATG4B inh -1.6 and SIAE inh 10.5.
Screening CCCc1nnc(NC(=O)C23CC4CC(CC(C4)C2)C3)s1 returned HTRA1 inh -0.7, TCR-CD3 inh -3.0, PRMT1 inh -3.7, ABHD4 inh 0.4, ATG4B inh -1.3 and SIAE inh 0.8.
CCN(CC)CCN(C(=O)c1ccc2ncsc2c1)c1nc2cc3c(cc2s1)OCO3 was read as HTRA1 inh 15.3, TCR-CD3 inh -2.3, PRMT1 inh 53.5*, ABHD4 inh -1.2, ATG4B inh -8.0 and SIAE inh 0.8.
